# Experimental data taken from paper PMC3352694 (International Journal of Nanomedicine, 2012).
# How the values were obtained:
# Caco-2 cell monolayers [1] = experiment: Uptake of Lac-NCTD and its nanoparticles into Caco-2 cell monolayers; assay type: in vitro ADME, human
# Summary of the method: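 Monolayers grown 15 days from 1 × 10⁵ cells/cm² in plates, washed, preincubated 15 min at 37°C in HBSS pH 7.4, then exposed to drug or nanoparticle solution. After uptake (15 min, chosen within the linear range), cells were washed thrice with cold HBSS, scraped, homogenized and ultracentrifuged. Supernatant was assayed by reversed-phase HPLC, normalized to Bradford protein and given as mg/g protein, three determinations.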
# Caco-2 cell monolayers [2] = experiment: Bidirectional transepithelial transport across Caco-2 cell monolayers; assay type: in vitro ADME, human
# Summary of the method: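 Caco-2 cells (passage 30–50) seeded at 1 × 10⁵ cells/cm² on 1.1 cm² polycarbonate inserts (1 μm pores), used day 21 when TEER reached 700 Ω·cm² and phenol red permeability <0.5%/h. HBSS pH 7.4 preincubation 15 min, 37°C; drug or nanoparticles dosed apically or basolaterally; receiver sampled at 5–60 min with replacement; reversed-phase HPLC. Papp = dQ/dt/(A·C0); PDR from BL→AP and AP→BL; n = 3.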
# [3] = cited from earlier work
substance,measurement,setting,value
Lactosyl-norcantharidin [Lac-NCTD],Effect of concentration on uptake,Caco-2 cell monolayers [1]; 100 μg/mL to 400 μg/mL,Concentration dependence or saturation was observed
same,Uptake amount,"Caco-2 cell monolayers [1]; 250 μg/mL, 4°C",1.35 ± 0.13 mg/g protein
same,Time course of uptake,"Caco-2 cell monolayers [1]; 250 μg/mL, 37°C","linear in relation to time, from 0 minutes to 30 minutes"
same,Uptake amount,"Caco-2 cell monolayers [1]; 250 μg/mL, pH 6.0",0.82 ± 0.23 mg/g protein
same,Effect of P-gp inhibitor CyA on uptake,Caco-2 cell monolayers [1]; CyA 20 μmol/L,facilitate the uptake procedure
same,Effect of MRP2 inhibitor MK-571 on uptake,Caco-2 cell monolayers [1]; MK-571 50 μmol/L,facilitate the uptake procedure
same,Change of Papp apical to basolateral with CyA,"Caco-2 cell monolayers [2]; 250 μg/mL, CyA 20 μmol/L",increased
same,Change of Papp basolateral to apical with CyA,"Caco-2 cell monolayers [2]; 250 μg/mL, CyA 20 μmol/L",decreased
same,Change of Papp apical to basolateral with MK-571,"Caco-2 cell monolayers [2]; 250 μg/mL, MK-571 50 μmol/L",significantly increased
same,Change of Papp basolateral to apical with MK-571,"Caco-2 cell monolayers [2]; 250 μg/mL, MK-571 50 μmol/L",lightly decreased
same,Change of Papp with bypass transport enhancer SDCh,"Caco-2 cell monolayers [2]; 250 μg/mL, SDCh 100 mmol/L, versus control",significantly increased
same,Change of Papp with endocytosis inhibitor oxophenylarsine,"Caco-2 cell monolayers [2]; 250 μg/mL, oxophenylarsine 25 mmol/L, versus control",no statistical difference
same,Increase of Papp apical to basolateral with CyA,Caco-2 cell monolayers [2]; CyA 20 μmol/L added to the apical side,1.41 times
same,Increase of Papp apical to basolateral with MK-571,Caco-2 cell monolayers [2]; MK-571 50 μmol/L added to the apical side,2.29 times
same,Therapy efficiency compared with NCTD,[3],significantly higher therapy efficiency
same,Toxicity compared with NCTD,[3],lower toxicity
